IC50 data for 68 molecules are collected here from ChEMBL document CHEMBL1136659, “Benzamide derivatives as blockers of Kv1.3 ion channel” (Bioorg Med Chem Lett, 2003).

Test [1] deals with T1, Potassium voltage-gated channel subfamily A member 3 (Homo sapiens, UniProt P22001). The test can be described thus: Inhibition of Kv1.3 ion channel. Measured in the Rb_Kv assay: [86Rb+] efflux from CHO cells stably transfected with Kv1.3 channel. It is filed as functional, cell-based.
The target of test [2] is T1, Potassium voltage-gated channel subfamily A member 3. In words: Inhibition of [86Rb+] efflux from CHO cells stably transfected with Kv1.3 channel. It is filed as functional, cell-based.
Test [3] shares this target. In words: Inhibition of DiTc binding to Kv1.3 channel in human brain membranes. It is filed as cell membranes, Membrane.
Test [4] is described as follows: Inhibition of DiTc binding to Kv1.x channel in human brain membranes. It is filed as cell membranes, Membrane. In outline:
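Displacement of diTC (C20-C29 ditritio-correolide) binding to human brain membranes carrying Kv1.x channels, primarily heteromultimeric Kv1.1/Kv1.2.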

Where only a bound is given, the exact number is not on record here.

T1 sequence (P22001 whole entry): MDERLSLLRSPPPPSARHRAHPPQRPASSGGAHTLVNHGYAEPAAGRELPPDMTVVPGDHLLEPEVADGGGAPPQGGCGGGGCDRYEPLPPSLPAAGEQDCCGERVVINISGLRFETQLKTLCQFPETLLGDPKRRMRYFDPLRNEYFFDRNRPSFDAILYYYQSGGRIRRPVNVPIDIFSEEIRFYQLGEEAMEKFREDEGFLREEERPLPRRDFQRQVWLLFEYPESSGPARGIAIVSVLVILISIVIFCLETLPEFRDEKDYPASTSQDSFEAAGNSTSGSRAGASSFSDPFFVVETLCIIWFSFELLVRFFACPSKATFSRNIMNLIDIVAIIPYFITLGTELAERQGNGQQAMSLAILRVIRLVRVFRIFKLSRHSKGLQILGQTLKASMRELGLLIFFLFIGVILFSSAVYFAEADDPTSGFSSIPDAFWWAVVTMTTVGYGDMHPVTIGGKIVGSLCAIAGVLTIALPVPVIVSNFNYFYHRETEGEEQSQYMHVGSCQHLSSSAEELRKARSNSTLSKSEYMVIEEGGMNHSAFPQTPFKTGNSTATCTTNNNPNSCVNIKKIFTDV

One may read the IC50 as the concentration that inhibits the measured activity by half. A higher IC50 goes with weaker potency in that assay. `C=CCNC(=O)O[C@H]1CC[C@@](CNC(=O)c2cccc3c2OCC3)(c2ccccc2)CC1` displayed an IC50 in test [1] of 3730 nM.

Consider `C=CCNC(=O)N[C@H]1CC[C@@](CNC(=O)c2ccccc2OC)(c2ccccc2)CC1`, for which the values for the IC50 in test [2], in test [3] and in test [4] were 150 nM, 29 nM and 120 nM, respectively.

In test [1], `COc1ccccc1C(=O)NC[C@]1(c2ccccc2)CC[C@@H](NC(=O)c2ccccc2)CC1` returned an IC50 of 1560 nM.

On to `C=CCN(C)C(=O)O[C@H]1CC[C@@](CNC(=O)c2ccccc2OC)(c2ccccc2)CC1`, for which the IC50 in test [1] amounted to 320 nM.

Molecule `COc1ccccc1C(=O)NC[C@]1(c2ccccc2)CC[C@@H](OC(=O)NCCO)CC1` gave an IC50 in test [1] of 310 nM.

For `COCCCNC(=O)O[C@H]1CC[C@](CNC(=O)c2ccccc2OC)(c2ccccc2)CC1`, 130 nM corresponded to half-maximal inhibition in test [1] (IC50). Against the preceding molecule, the IC50 is about 2.4-fold lower.

Take `O=C1CCC(CNC(=O)c2ccccc2)(c2ccccc2)CC1`: the IC50 in test [1] is greater than 30000 nM.

In the case of `C=CCNC(=O)O[C@H]1CC[C@](CNC(=O)c2ccccc2OC)(c2ccccc2)CC1`, the IC50 was found to be 130 nM in test [2], 140 nM in test [3] and 170 nM in test [4].

Regarding `COc1ccccc1C(=O)NC[C@]1(c2ccccc2)CC[C@H](NC(=O)CCc2ccccc2)CC1`, in test [1], the IC50 worked out at 120 nM.

`COc1ccccc1C(=O)NC[C@]1(c2ccccc2)CC[C@@H](NC(=O)c2cccc(Br)c2)CC1` gave an IC50 in test [1] greater than 30000 nM.

`COc1ccccc1C(=O)NC[C@]1(c2ccccc2)CC[C@H](NC(=O)c2ccccc2)CC1` showed an IC50 in test [1] of 75 nM. This counts as double-digit nanomolar.

On to `COc1cccc(C(=O)NCC2(c3ccccc3)CCC(=O)CC2)c1`, for which the IC50 in test [1] is greater than 30000 nM.

In the case of `COc1ccccc1C(=O)NCC1CCCCC1`, the IC50 in test [1] is greater than 30000 nM.

`CCCCNC(=O)O[C@H]1CC[C@@](CNC(=O)c2ccccc2OC)(c2ccccc2)CC1`: the IC50 in test [1] was 90 nM.

`COCCNC(=O)O[C@H]1CC[C@@](CNC(=O)c2ccccc2OC)(c2ccccc2)CC1`: the midpoint of inhibition in test [1], the IC50, lay at 140 nM.

`COCCCNC(=O)O[C@H]1CC[C@@](CNC(=O)c2ccccc2OC)(c2ccccc2)CC1`: the midpoint of inhibition in test [1], the IC50, lay at 145 nM.

As for `C=CCNC(=O)N[C@H]1CC[C@](CNC(=O)c2ccccc2OC)(c2ccccc2)CC1`, the IC50 is 140 nM in test [2], 80 nM in test [3] and 125 nM in test [4].

`COc1ccccc1C(=O)NC[C@]1(c2ccccc2)CC[C@@H](NC(=O)CCc2ccccc2)CC1`: inhibition in test [1] was half-maximal at 570 nM (IC50).

In test [1], `COc1ccccc1C(=O)NC[C@]1(c2ccccc2)CC[C@@H](NC(=O)C=C(C)C)CC1` registered an IC50 of 470 nM. The IC50 values of the last two molecules are within 1.5-fold of each other.

In test [1], `COc1ccccc1C(=O)NC[C@]1(c2ccccc2)CC[C@@H](OC(=O)NCc2ccccc2)CC1` registered an IC50 of 1700 nM.

As for `COc1ccccc1C(=O)NC[C@]1(c2ccccc2)CC[C@H](OC(=O)NC(C)C)CC1`, in test [1], the concentration for half-maximal inhibition (IC50) was determined as 130 nM.

The molecule `CCC(=O)N[C@H]1CC[C@@](CNC(=O)c2ccccc2OC)(c2ccccc2)CC1` yielded an IC50 in test [1] of 210 nM. Against the preceding molecule, the IC50 is about 1.6-fold higher.

In test [1], `COc1ccccc1C(=O)NC[C@]1(c2ccccc2)CC[C@@H](NC(C)=O)CC1` gave an IC50 of 470 nM.

As for `CCCNC(=O)O[C@H]1CC[C@@](CNC(=O)c2ccccc2OC)(c2ccccc2)CC1`, the IC50 in test [2] came out at 50 nM; in test [3], 5 nM; in test [4], 30 nM.

For the molecule `CNC(=O)O[C@H]1CC[C@@](CNC(=O)c2ccccc2OC)(c2ccccc2)CC1`, the IC50 worked out at 58 nM in test [2], 5 nM in test [3] and 33 nM in test [4].

With `C=CCN(C)C(=O)O[C@H]1CC[C@](CNC(=O)c2ccccc2OC)(c2ccccc2)CC1`, in test [1], half-maximal inhibition (IC50) required 145 nM.

Turning to `COc1ccccc1C(=O)NC[C@]1(c2ccccc2)CC[C@@H](OC(=O)NC(C)C)CC1`, the IC50 in test [1] was 75 nM. This IC50 is about 1.9-fold lower than that of the molecule before.

As to `COc1ccccc1C(=O)NC[C@]1(c2ccccc2)CC[C@@H](NC(=O)SC)CC1`, half-maximal inhibition in test [1] (IC50) required 150 nM.

For the molecule `COc1ccccc1C(=O)NC[C@]1(c2ccccc2)CC[C@H](OC(=O)NCCO)CC1`, in test [1], the IC50 came to 95 nM.

In test [1], `CCOc1ccccc1C(=O)NCC1(c2ccccc2)CCC(=O)CC1` gave an IC50 of 580 nM.

`C=CCN(C)C(=O)N[C@H]1CC[C@](CNC(=O)c2ccccc2OC)(c2ccccc2)CC1` had a 50% inhibitory concentration (IC50) in test [1] of 195 nM.

With `CNC(=O)O[C@H]1CC[C@](CNC(=O)c2ccccc2OC)(c2ccccc2)CC1`, the IC50 in test [2] is 150 nM; in test [3], 99 nM; in test [4], 104 nM.

`C=C(C)CNC(=O)O[C@H]1CC[C@](CNC(=O)c2ccccc2OC)(c2ccccc2)CC1`: inhibition in test [1] was half-maximal at 120 nM (IC50). That is a sub-micromolar value.

In turn, `COc1ccccc1C(=O)NC[C@]1(c2ccccc2)CC[C@H](OC(=O)Nc2ccccc2)CC1` showed an IC50 in test [1] of 120 nM.

`COc1ccccc1C(=O)NC[C@]1(c2ccccc2)CC[C@@H](NC(=O)c2ccc(Br)cc2)CC1` gave an IC50 in test [1] greater than 30000 nM.

Regarding `COc1ccccc1C(=O)N(C)CC1(c2ccccc2)CCC(=O)CC1`, the IC50 in test [1] was greater than 30000 nM.

The molecule `COCCNC(=O)O[C@H]1CC[C@](CNC(=O)c2ccccc2OC)(c2ccccc2)CC1` gave an IC50 in test [1] of 140 nM. That is a sub-micromolar value.

`CCCC(=O)N[C@H]1CC[C@@](CNC(=O)c2ccccc2OC)(c2ccccc2)CC1` yielded an IC50 in test [1] of 200 nM.

Molecule `C=CCNC(=O)O[C@H]1CC[C@@](CNC(=O)c2cc(Cl)ccc2OC)(c2ccccc2)CC1` gave an IC50 in test [1] of 230 nM.

For the molecule `COc1ccccc1C(=O)NC[C@]1(c2ccccc2)CC[C@H](NC(=O)Cc2ccccc2)CC1`, the IC50 in test [1] amounted to 130 nM.

In the case of `CNc1ccccc1C(=O)NCC1(c2ccccc2)CCC(=O)CC1`, inhibition in test [1] was half-maximal at 600 nM (IC50).

`COc1ccccc1C(=O)NC[C@]1(c2ccccc2)CC[C@@H](NC(=O)Cc2ccccc2)CC1` registered an IC50 in test [1] of 1050 nM.

`COc1ccccc1C(=O)NC[C@]1(c2ccccc2)CC[C@H](OC(=O)NCCCc2ccccc2)CC1`: in test [1], the IC50 came to 535 nM.

The molecule `C/C=C/C(=O)N[C@H]1CC[C@](CNC(=O)c2ccccc2OC)(c2ccccc2)CC1` came in with an IC50 in test [1] of 100 nM.

The molecule `CCCCNC(=O)O[C@H]1CC[C@](CNC(=O)c2ccccc2OC)(c2ccccc2)CC1` displayed an IC50 in test [1] of 140 nM.

Turning to `C=CCOC(=O)N[C@H]1CC[C@](CNC(=O)c2ccccc2OC)(c2ccccc2)CC1`, the IC50 in test [2] amounted to 90 nM; in test [3], 72 nM; in test [4], 68 nM.

As to `COc1ccccc1C(=O)NC[C@]1(c2ccccc2)CC[C@H](OC(=O)NCCc2ccccc2)CC1`, the midpoint of inhibition in test [1], the IC50, lay at 420 nM.

The molecule `COc1ccccc1C(=O)NCC1(c2ccccc2)CCC(=O)CC1` yielded an IC50 in test [1] of 200 nM.

In test [1], `C=CCN(CC=C)C(=O)O[C@H]1CC[C@](CNC(=O)c2ccccc2OC)(c2ccccc2)CC1` registered an IC50 of 205 nM.

With `COc1ccc(C(=O)NCC2(c3ccccc3)CCC(=O)CC2)cc1`, in test [1], inhibition was half-maximal at 10000 nM (IC50).

Regarding `C=CCNC(=O)O[C@H]1CC[C@@](CNC(=O)c2ccccc2OC)(c2ccccc2)CC1`, the IC50 in test [2] came out at 70 nM; in test [3], 18 nM; in test [4], 112 nM.

`C=CCOC(=O)N[C@H]1CC[C@@](CNC(=O)c2ccccc2OC)(c2ccccc2)CC1` registered an IC50 in test [1] of 242 nM.

For `COc1ccccc1C(=O)NC[C@]1(c2ccccc2)CC[C@@H](OC(=O)Nc2ccccc2)CC1`, the IC50 in test [1] was greater than 30000 nM.

`COc1ccccc1C(=O)NC[C@]1(c2ccccc2)CC[C@H](OC(=O)NCc2ccccc2)CC1` showed an IC50 in test [1] of 245 nM.

As to `COc1ccccc1C(=O)N(C)CC1(c2ccccc2)CCNCC1`, the IC50 in test [1] is greater than 30000 nM.

In test [1], `COc1ccccc1S(=O)(=O)NCC1(c2ccccc2)CCC(=O)CC1` registered an IC50 greater than 30000 nM.

As for `COc1ccccc1C(=O)NC[C@]1(c2ccccc2)CC[C@@H](NC(=O)c2ccccc2Br)CC1`, the IC50 in test [1] came to 2790 nM.

Take `C=CCNC(=O)O[C@H]1CC[C@@](CNC(=O)c2cc(F)ccc2O)(c2ccccc2)CC1`: in test [1], the midpoint of inhibition, the IC50, lay at 140 nM.

`C=CCNC(=O)O[C@H]1CC[C@@](CNC(=O)c2cccc(Cl)c2OC)(c2ccccc2)CC1`: in test [1], the IC50 worked out at 8380 nM.

In the case of `CCCNC(=O)O[C@H]1CC[C@](CNC(=O)c2ccccc2OC)(c2ccccc2)CC1`, the IC50 was found to be 100 nM in test [2], 79 nM in test [3] and 76 nM in test [4].

In test [1], `C=CCNC(=O)O[C@H]1CC[C@@](CNC(=O)c2cccnc2OC)(c2ccccc2)CC1` had a concentration for half-maximal inhibition (IC50) of 325 nM.

Molecule `C=CCN(CC=C)C(=O)O[C@H]1CC[C@@](CNC(=O)c2ccccc2OC)(c2ccccc2)CC1` displayed an IC50 in test [1] of 840 nM. Compared with the last molecule, the IC50 is about 2.6-fold higher.

In test [1], `C=C(C)CNC(=O)O[C@H]1CC[C@@](CNC(=O)c2ccccc2OC)(c2ccccc2)CC1` yielded an IC50 of 90 nM. Against the preceding molecule, the IC50 is about 9.3-fold lower.

Take `C/C=C/C(=O)N[C@H]1CC[C@@](CNC(=O)c2ccccc2OC)(c2ccccc2)CC1`: the IC50 in test [1] was found to be 440 nM.

`COC(=O)N[C@H]1CC[C@@](CNC(=O)c2ccccc2OC)(c2ccccc2)CC1` yielded an IC50 in test [1] of 135 nM.

Take `O=C1CCC(CNC(=O)c2cccc(Cl)c2)(c2ccccc2)CC1`: inhibition in test [1] was half-maximal at 30000 nM (IC50). Compared with the last molecule, the IC50 is about 220-fold higher.

For the molecule `C=CCOC(=O)O[C@H]1CC[C@](CNC(=O)c2ccccc2OC)(c2ccccc2)CC1`, in test [1], the IC50 was 230 nM.

`C=CCNC(=O)O[C@H]1CC[C@@](CNC(=O)c2cccc(Cl)c2O)(c2ccccc2)CC1`: the concentration for half-maximal inhibition (IC50) in test [1] amounted to 7200 nM. Against the preceding molecule, the IC50 is about 31-fold higher.
